According to ChEMBL document CHEMBL1129943, “5-aminocoumarans: dual inhibitors of lipid peroxidation and dopamine release with protective effects against central nervous system trauma and ischemia” (J Med Chem, 1997):

What was measured:
Format in all cases: functional
Mus musculus [1] = species on record: Mus musculus; experiment: Peroral dose required to reduce by 50% the score of excitatory behavior induced by intrathecal injection of ferrous chloride in mice; conditions: central, read-out: ID50 (the source's name)
How it was run: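 Male Slc:ICR mice, 5 weeks old, 10 per dose. Compound given orally 30 min before intrathecal 5 μL of 50 mM FeCl2 in saline (between L6 and S1). Vehicle was water, or 0.5% gum arabic suspension. Behaviour scored 0–5 (biting to death) from 15 min to 1 h. ID50 from three or four doses, relative to vehicle score.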

Rattus norvegicus [2] = species on record: Rattus norvegicus; experiment: Concentration required to reduce by 50% the amount of lipid peroxide formed in rat liver microsomes
How it was run: (§1)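 Rat liver microsomes (S-9), 0.3 mg protein in 40 mM Tris-malate pH 7.4. Peroxidation started with a 1:1 mix of FeCl2 (0.25 mM) and NADPH (3 mM), then 1 h at 37 °C. Compound in DMSO added before incubation, tested up to 1 μM final. Thiobarbituric acid method read-out. Activity relative to DMSO vehicle; IC50 from four concentrations by nonlinear regression, otherwise % inhibition at 1 μM.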

Mus musculus [3] = experiment: Locomotor activity was measured in mice after 1 hour administration of methamphetamine; design: unit not given here
Mus musculus [4] = species on record: Mus musculus; experiment: Percentage increase of locomotor activity in mice
Rattus norvegicus [5] = species on record: Rattus norvegicus; experiment: Inhibition of lipid peroxidation by rat liver microsomes; design: concentration or dose not given beside the values; conditions: dose or concentration not given here; how it was run: as §1

| SMILES | IC50 (Rattus norvegicus [2]) | ED50 (Mus musculus [1]) | Locomotor activity (Mus musculus [3]) | Increase (Mus musculus [4]) | inhibition (Rattus norvegicus [5]) |
| --- | --- | --- | --- | --- | --- |
| Cc1c(C)c2c(c(C)c1N)CC(C)(CCN(C)C)O2 (configuration not stated) |  | 19 mg/kg | 2129 | 115.2% | 4% |
| CCOC(=O)Nc1c(C)c(C)c2c(c1C)CC(C)(C)O2 |  | > 100 mg/kg |  |  | 1% |
| Cc1c(C)c2c(c(C)c1N)CC(C)(CN1CCOCC1)O2 (configuration not stated) | 410 nM | 19.2 mg/kg | 3209 | 103.1% |  |
| Cc1c(C)c2c(c([N+](=O)[O-])c1N)CC(C)(C)O2 |  | > 100 mg/kg |  |  | 0% |
| CCNc1c(C)c(C)c2c(c1C)CC(C)(C)O2 |  | 38.9 mg/kg |  |  | 16% |
| Cc1c(C)c2c(c(C)c1NC=O)CC(C)(C)O2 |  | > 100 mg/kg |  |  | 0% |
| Cc1c(N)c(C)c2c(c1CN(C)C)OC(C)(C)C2 |  | > 50 mg/kg |  |  | 4% |
| Cc1c(C)c2c(c(C)c1N)CC(C)(CN1CCN(C(c3ccccc3)c3ccccc3)CC1)O2 (configuration not stated) | 70 nM | > 50 mg/kg | 1664 | 62.8% |  |
| CCC(=O)Nc1c(C)c(C)c2c(c1C)CC(C)(C)O2 |  | > 100 mg/kg |  |  | 1% |
| Cc1ccc(C2c3c(C)c(N)c(C)c(C)c3OC2(C)C)cc1 (configuration not stated) | 300 nM | > 50 mg/kg |  |  |  |
| Cc1c(C)c2c(c(C)c1NS(C)(=O)=O)CC(C)(C)O2 |  | > 100 mg/kg |  |  | -1% |
| Cc1c(C)c2c(c(C)c1N)CC(C)(CSCCC(=O)O)O2 (configuration not stated) |  | 43 mg/kg |  |  | 0% |
| Cc1c(C)c2c(c(C)c1N)C(c1ccc(F)cc1)C(C)(C)O2 (configuration not stated) | 280 nM | 26.7 mg/kg | 2156 | 181.3% |  |
| Cc1cc(N)c(C)c2c1OC(C)(C)C2 |  | 32.3 mg/kg |  |  | 19% |
| Cc1c(C)c2c(c(C)c1N)C(c1ccc(C(C)C)cc1)C(C)(C)O2 (configuration not stated) | 290 nM | > 50 mg/kg |  |  |  |
| Cc1c(C)c2c(c(C)c1Nc1ccc3c(c1)CC(C)(C)O3)CC(C)(C)O2 | 30 nM | > 25 mg/kg |  |  |  |
| Cc1c(C)c2c(c(C)c1N)CC(C)(CSCCO)O2 (configuration not stated) |  | > 50 mg/kg |  |  | 11% |
| CC(C)=Cc1c(C)c(N)c(C)c2c1OC(C)(C)C2 | 300 nM | 21.9 mg/kg |  |  |  |

| SMILES | IC50 (Rattus norvegicus [2]) | ED50 (Mus musculus [1]) | Locomotor activity (Mus musculus [3]) | Increase (Mus musculus [4]) | inhibition (Rattus norvegicus [5]) |
| --- | --- | --- | --- | --- | --- |
| COC(=O)/C=C\C1(C)Cc2c(C)c(N)c(C)c(C)c2O1 (configuration not stated) |  | > 100 mg/kg |  |  | 38% |
| Cc1c(C)c2c(c(N(C)C)c1N)CC(C)(C)O2 | 550 nM | 22.3 mg/kg |  |  |  |
| Cc1c(C)c2c(c(C)c1N)CC(C)(C)O2 | 760 nM | 7.8 mg/kg | <509 | 31.5% |  |
| Cc1c(N)c(C)c2c(c1CN1CCCCC1)OC(C)(C)C2 |  | > 50 mg/kg |  |  | 3% |
| Cc1c(C)c2c(c(C)c1Nc1ccc(Cl)cc1)CC(C)(C)O2 | 300 nM | > 50 mg/kg |  |  |  |
| CCCc1ccc(C2c3c(C)c(N)c(C)c(C)c3OC2(C)C)cc1 (configuration not stated) | 290 nM | > 50 mg/kg |  |  |  |
| Cc1c(C)c2c(c(C)c1N)C(C(C)C)C(C)(C)O2 (configuration not stated) | 290 nM | 14 mg/kg |  |  |  |
| Cc1c(N)c(C)c2c(c1CC(C)C)OC(C)(C)C2 | 140 nM | 13.3 mg/kg |  |  |  |
| CCCNc1c(C)c(C)c2c(c1C)CC(C)(C)O2 |  | 51.1 mg/kg |  |  | 24% |
| Cc1c(C)c2c(c(C)c1Nc1cccnc1)CC(C)(C)O2 |  | > 50 mg/kg |  |  | 4% |
| Cc1cc2c(c(C)c1N)CC(C)(C)O2 |  | 16.3 mg/kg |  |  | 14% |
| Cc1c(C)c2c(c(N)c1N)CC(C)(C)O2 | 300 nM | > 50 mg/kg |  |  |  |
| CCCCCc1ccc(C2c3c(C)c(N)c(C)c(C)c3OC2(C)C)cc1 (configuration not stated) | 50 nM | 42.2 mg/kg |  |  |  |
| Cc1ccc(S(=O)(=O)Nc2c(C)c(C)c3c(c2C)CC(C)(C)O3)cc1 |  | > 100 mg/kg |  |  | 3% |
| CC(=O)Nc1c(C)c(C)c2c(c1C)CC(C)(C)O2 |  | > 100 mg/kg |  |  | -2% |
| Cc1c(N)cc2c(c1C)OC(C)(C)C2 |  | 24.4 mg/kg |  |  | 26% |
| CC1(C)Cc2cc(N)ccc2O1 |  | > 100 mg/kg |  |  | 5% |

More lines, main results first:

| IC50 (Rattus norvegicus [2]) | SMILES | ED50 (Mus musculus [1]) | Locomotor activity (Mus musculus [3]) | Increase (Mus musculus [4]) | inhibition (Rattus norvegicus [5]) |
| --- | --- | --- | --- | --- | --- |
| 800 nM | Cc1c(C)c2c(c(C)c1N)CC(C)(CS(=O)(=O)c1ccccc1)O2 (configuration not stated) | 36.6 mg/kg |  |  |  |
| 220 nM | Cc1c(C)c2c(c(C)c1N)CC(C)(CSc1ccc(O)cc1)O2 (configuration not stated) | > 50 mg/kg |  |  |  |
| 300 nM | COCC1(C)Cc2c(C)c(N)c(C)c(C)c2O1 (configuration not stated) | 20.1 mg/kg | 1934 | 76.7% |  |
| 280 nM | Cc1c(C)c2c(c(C)c1N)CC(C)(COCc1ccccc1)O2 (configuration not stated) | 18.6 mg/kg | 1657 | 64% |  |
| 270 nM | Cc1c(C)c2c(c(C)c1N)CC(C)(CSc1ccccc1)O2 (configuration not stated) | 24.7 mg/kg | <1098 | 24.7% |  |
| 70 nM | Cc1c(C)c2c(c(C)c1N)CC(C)(CN1CCN(c3ccccc3)CC1)O2 (configuration not stated) | 13.1 mg/kg | 1484 | 47.3% |  |
| 660 nM | Cc1c(C)c2c(c(C)c1N)CC(C)(C[S+]([O-])c1ccccc1)O2 (configuration not stated) | 31.3 mg/kg |  |  |  |
| 280 nM | CCCSCC1(C)Cc2c(C)c(N)c(C)c(C)c2O1 (configuration not stated) | 24.6 mg/kg | 1540 | 56.4% |  |
| 290 nM | Cc1c(C)c2c(c(C)c1N)CC(C)(CNCc1ccccc1)O2 (configuration not stated) | 9.1 mg/kg | 1340 | 46.1% |  |
| 280 nM | Cc1c(C)c2c(c(C)c1Nc1ccccc1)CC(C)(C)O2 | > 50 mg/kg |  |  |  |
| 300 nM | Cc1c(C)c2c(c(C)c1N)CC(C)(CBr)O2 (configuration not stated) | 16 mg/kg | 1115 | 34.5% |  |
| 80 nM | Cc1c(C)c2c(c(C)c1N)CC(C)(CNCCCCc1ccccc1)O2 (configuration not stated) | 17 mg/kg |  |  |  |
| 80 nM | Cc1c(C)c2c(c(C)c1N)CC(C)(CCc1ccc(F)cc1)O2 (configuration not stated) | 11.5 mg/kg | 1185 | 80.1% |  |
| 260 nM | Cc1c(C)c2c(c(C)c1N)CC(C)(CNc1ccccc1)O2 (configuration not stated) | 15.7 mg/kg | 1812 | 70.4% |  |
| 70 nM | Cc1c(C)c2c(c(C)c1N)CC(C)(CSc1nc3ccccc3s1)O2 (configuration not stated) | 33.7 mg/kg | 1391 | 45.3% |  |
| 290 nM | Cc1c(C)c2c(c(C)c1N)CC(C)(CNCCc1ccccc1)O2 (configuration not stated) | 14.2 mg/kg |  |  |  |
| 70 nM | Cc1c(C)c2c(c(C)c1N)CC(C)(CN1CCC(c3ccccc3)CC1)O2 (configuration not stated) | 10.4 mg/kg | <482 | 1.8% |  |
| 630 nM | Cc1c(C)c2c(c(C)c1N)CC(C)(CSc1ccncc1)O2 (configuration not stated) | 19.9 mg/kg | <892 | 10.2% |  |
| 290 nM | Cc1c(C)c2c(c(C)c1N)C(c1ccccc1)C(C)(C)O2 (configuration not stated) | 24.8 mg/kg | 1845 | 77.3% |  |
| 260 nM | Cc1c(C)c2c(c(C)c1N)CC(C)(CSCc1ccccc1)O2 (configuration not stated) | 32 mg/kg | 1099 | 33.6% |  |
| 220 nM | Cc1c(C)c2c(c(C)c1N)CC(C)(CSc1ccc(F)cc1)O2 (configuration not stated) | 17.9 mg/kg | 1625 | 61.8% |  |
